Source: ChEMBL document CHEMBL4393654, “Discovery and Early Clinical Development of an Inhibitor of 5-Lipoxygenase Activating Protein (AZD5718) for Treatment of Coronary Artery Disease” (J Med Chem, 2019)
In brackets after ≈: the same amount, converted by molar mass. Each block holds one molecule with its values, some of them ahead of it. Activity calls are given as the source filed them. No cut-off for these calls is given here.

How the values were obtained:
[1] = target: T1, Arachidonate 5-lipoxygenase-activating protein (Homo sapiens) (UniProt P20292); experiment: Inhibition of FLAP in human whole blood assessed as reduction in calcium ionophore-stimulated LTB4 production preincubated for 4 hrs followed by calcium ionophore stimulation and measured after 20 mins by EIA; assay type: tissue-based
T1 sequence (whole entry): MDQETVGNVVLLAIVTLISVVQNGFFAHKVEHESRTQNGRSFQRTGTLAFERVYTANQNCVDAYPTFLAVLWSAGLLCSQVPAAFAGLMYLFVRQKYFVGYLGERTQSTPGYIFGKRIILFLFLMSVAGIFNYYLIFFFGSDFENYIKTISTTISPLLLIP
How it was run: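 Fresh human whole blood was incubated with compound for 4 h, then stimulated with calcium ionophore, and LTB4 production was measured as the 5-LO pathway read-out. IC50 was also converted to a free value: IC50 × (Fu/100), where Fu = 100 − human plasma protein binding (%).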

THP-1 = experiment: Cytotoxicity against human THP1 cells assessed as reduction in cell viability measured after 48 hrs by resazurin assay; assay type: cell-based; details: THP-1, 48 h
HepG2 = experiment: Cytotoxicity against human HepG2 cells assessed as reduction in ATP depletion in presence of glucose/galactose; assay type: cell-based
[2] = target: Prostaglandin G/H synthase 1 (Homo sapiens) (UniProt P23219); experiment: Activity at COX1 in human whole blood assessed as effect on […] production by EIA; assay type: tissue-based
Chain of Prostaglandin G/H synthase 1 (Homo sapiens) (P23219 whole entry): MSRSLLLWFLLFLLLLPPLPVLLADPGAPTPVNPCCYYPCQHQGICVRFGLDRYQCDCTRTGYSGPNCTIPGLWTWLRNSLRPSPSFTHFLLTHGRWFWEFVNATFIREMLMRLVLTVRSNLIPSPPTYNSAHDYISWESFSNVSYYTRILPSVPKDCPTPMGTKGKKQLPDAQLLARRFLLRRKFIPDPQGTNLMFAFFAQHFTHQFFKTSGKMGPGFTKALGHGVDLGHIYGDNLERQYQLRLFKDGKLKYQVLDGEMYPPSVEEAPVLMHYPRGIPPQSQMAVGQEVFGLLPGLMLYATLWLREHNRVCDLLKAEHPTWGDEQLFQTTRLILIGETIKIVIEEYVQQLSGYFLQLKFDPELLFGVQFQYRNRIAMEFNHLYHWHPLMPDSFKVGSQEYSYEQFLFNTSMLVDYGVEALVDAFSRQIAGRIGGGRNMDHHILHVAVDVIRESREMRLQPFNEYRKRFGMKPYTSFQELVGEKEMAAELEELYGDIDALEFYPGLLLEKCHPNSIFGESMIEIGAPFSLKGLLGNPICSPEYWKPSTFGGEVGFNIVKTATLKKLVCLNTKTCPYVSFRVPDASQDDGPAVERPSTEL

[3] = target: T2, Prostaglandin G/H synthase 2 (Homo sapiens) (UniProt P35354); experiment: Activity at COX2 in human whole blood assessed as effect on LPS-induced PGE2 production preincubated for 15 mins followed by LPS-stimulation and measured after overnight incubation by EIA; assay type: tissue-based
T2 sequence (whole entry): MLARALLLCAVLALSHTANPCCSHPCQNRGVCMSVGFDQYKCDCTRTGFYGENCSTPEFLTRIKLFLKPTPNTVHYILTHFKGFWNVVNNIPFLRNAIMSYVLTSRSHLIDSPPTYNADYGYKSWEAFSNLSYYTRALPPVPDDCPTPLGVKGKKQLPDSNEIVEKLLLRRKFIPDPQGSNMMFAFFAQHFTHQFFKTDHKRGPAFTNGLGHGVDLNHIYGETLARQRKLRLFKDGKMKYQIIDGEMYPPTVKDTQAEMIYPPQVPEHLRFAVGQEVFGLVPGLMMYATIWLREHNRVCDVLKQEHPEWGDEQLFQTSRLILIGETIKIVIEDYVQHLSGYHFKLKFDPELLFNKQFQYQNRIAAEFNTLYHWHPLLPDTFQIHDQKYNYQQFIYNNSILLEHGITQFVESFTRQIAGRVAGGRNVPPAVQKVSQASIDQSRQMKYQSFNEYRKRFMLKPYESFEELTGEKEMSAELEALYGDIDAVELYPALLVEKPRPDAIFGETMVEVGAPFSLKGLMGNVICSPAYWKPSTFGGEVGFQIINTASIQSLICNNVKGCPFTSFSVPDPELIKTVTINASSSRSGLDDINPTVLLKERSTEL

[4] = Aqueous solubility of the compound in pH 7.4 phosphate buffer measured after 24 hrs by LC-MS/MS-based shake flask method; assay type: physicochemical
[5] = Intrinsic clearance in human hepatocytes assessed per million cells at 1 uM measured after 2 to 60 mins by LC-MS/MS analysis; assay type: ADME, cell-based, Hepatocyte; details: read-out: CLH
[6] = Intrinsic clearance in rat hepatocytes assessed per million cells at 1 uM measured after 2 to 60 mins by LC-MS/MS analysis; assay type: ADME, cell-based, Hepatocyte; details: read-out: CLH
How it was run: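 Rat hepatocyte incubation of the compound; intrinsic clearance measured after incubation.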

[7] = Mutagenicity in Salmonella typhimurium TA98 in presence of rat S9 fraction by Ames test; assay type: toxicity, subcellular; details: salmonella enterica subsp. enterica serovar typhimurium
How it was run: (§1)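 Ames bacterial mutagenicity test in S. typhimurium TA98 and TA100. Run with and without metabolic activation by rat S9 fraction.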

[8] = Mutagenicity in Salmonella typhimurium TA98 in absence of rat S9 fraction by Ames test; assay type: toxicity; details: salmonella enterica subsp. enterica serovar typhimurium; how it was run: as §1
[9] = Mutagenicity in Salmonella typhimurium TA100 in presence of rat S9 fraction by Ames test; assay type: toxicity, subcellular; details: salmonella enterica subsp. enterica serovar typhimurium; how it was run: as §1
[10] = Mutagenicity in Salmonella typhimurium TA100 in absence of rat S9 fraction by Ames test; assay type: toxicity; details: salmonella enterica subsp. enterica serovar typhimurium; how it was run: as §1
[11] = Octanol-phosphate buffer partition co-efficient, log D of the compound at pH 7.4 after 2 hrs by LC-MS/MS-based shake flask method; assay type: physicochemical
How it was run: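 Distribution between octanol and water at pH 7.4.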

[12] = target: T3, Arachidonate 5-lipoxygenase-activating protein (Homo sapiens, UniProt P20292); experiment: Inhibition of [3H]MK0591 binding to human FLAP expressed in […] cell membranes measured after 60 to 80 mins by microbeta scintillation counting method
T3 sequence (P20292 whole entry): T1 sequence (whole entry)

[13] = Passive apparent permeability across apical to basolateral side in human Caco2 cells at pH 6.5; assay type: ADME, cell-based; details: Caco-2, pH 6.5
How it was run: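 Passive permeability across Caco-2 monolayers, measured in the A to B direction at pH 6.5.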

Canis familiaris [14] = experiment: Ex vivo inhibition of FLAP in po dosed Beagle dog assessed as reduction in ionophore-stimulated LTB4 production administered daily for 3 consecutive days measured during compound dosing by LC-MS/MS analysis; assay type: functional, organism-based; details: Canis lupus familiaris
How it was run: (§2)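 Beagle dogs were given oral doses once daily for 3 consecutive days at 0.02, 0.09 or 0.2 mg/kg (n=3 per dose). Blood was stimulated ex vivo with calcium ionophore, and LTB4 production was measured during dosing and up to 24 h after the last dose. Results were baseline-corrected, plotted with plasma concentration and reported as medians.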

Canis familiaris [15] = experiment: Ex vivo inhibition of FLAP in Beagle dog assessed as reduction in ionophore-stimulated LTB4 production at 0.9 mg/kg, po measured within 2.5 hrs relative to control; assay type: functional, Canis lupus familiaris
How it was run: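 Two beagle dogs were given a single oral dose of 0.9 mg/kg. LTB4 production in calcium ionophore-stimulated blood was followed ex vivo over time and compared with pre-dose baseline.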

Canis familiaris [16] = experiment: Ex vivo inhibition of FLAP in Beagle dog assessed as reduction in ionophore-stimulated LTB4 production at 0.18 mg/kg, po on day1 and 0.09 mg/kg, po on day 3 measured after 4 to 9 hrs relative to control; assay type: functional, Canis lupus familiaris
How it was run: (§3)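 Two beagle dogs were given two oral doses 48 h apart: 0.18 mg/kg on day 1 and 0.09 mg/kg on day 3. LTB4 production in calcium ionophore-stimulated blood was followed ex vivo after each dose, including 48 h after the second dose, and compared with baseline.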

Canis familiaris [17] = experiment: Ex vivo reversible inhibition of FLAP in Beagle dog assessed as reduction in ionophore-stimulated LTB4 production at 0.18 mg/kg, po on day1 and 0.09 mg/kg, po on day 3 measured after 48 hrs; assay type: functional, organism-based; details: Canis lupus familiaris; how it was run: as §3
Canis familiaris [18] = experiment: Ex vivo inhibition of FLAP in Beagle dog assessed as reduction in ionophore-stimulated LTB4 production at 0.02 to 0.2 mg/kg, po administered daily for 3 consecutive days measured 24 hrs post-last dose by LC-MS/MS analysis; assay type: functional, organism-based; details: Canis lupus familiaris; how it was run: as §2
Canis familiaris [19] = experiment: Ex vivo inhibition of FLAP in Beagle dog assessed as reduction in LTE4 level in urine at 0.09 to 0.2 mg/kg, po administered daily for 3 consecutive days measured 24 hrs post-last dose by colorimetric method; assay type: functional, Canis lupus familiaris
How it was run: (§4)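 Urinary LTE4 was measured at baseline and over the final 24 h of dosing in beagle dogs given oral doses once daily for 3 consecutive days (0.02, 0.09 or 0.2 mg/kg, n=3 per dose). Dogs with baseline uLTE4 below the LOQ were excluded. Inhibition was expressed relative to each dog's own baseline.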

Canis familiaris [20] = experiment: Ex vivo inhibition of FLAP in Beagle dog assessed as reduction in LTE4 level in urine at 0.02 mg/kg, po administered daily for 3 consecutive days measured 24 hrs post-last dose by colorimetric method relative to control; assay type: functional; details: Canis lupus familiaris; how it was run: as §4
Homo sapiens [21] = experiment: Suppression of calcium ionophore-stimulated LTB4 production in po dosed human blood administered as single dose; assay type: functional, organism-based
How it was run: (§5)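 Fresh blood drawn from healthy volunteers dosed with an oral suspension. Single doses were 25–1200 mg (SAD). Multiple dosing was 60, 180, 300 or 600 mg once daily for 10 days (MAD). LTB4 was measured after ex vivo calcium ionophore stimulation, relative to baseline.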

Homo sapiens [22] = experiment: Suppression of calcium ionophore-stimulated LTB4 production in po dosed human blood administered daily for 10 days; assay type: functional, organism-based; how it was run: as §5
Homo sapiens [23] = experiment: Suppression of urine LTE4 level in po dosed human administered as single dose; assay type: functional, organism-based
How it was run: (§6)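 Endogenous urinary LTE4 measured relative to baseline in healthy volunteers. Subjects received an oral suspension as single doses of 25–1200 mg, or 60–600 mg once daily for 10 days.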

Homo sapiens [24] = experiment: Suppression of urine LTE4 level in po dosed human administered daily for 10 days; assay type: functional, organism-based; how it was run: as §6
Homo sapiens [25] = experiment: Suppression of calcium ionophore-stimulated LTB4 production in human assessed as Cmin required to show >80% reduction in plasma LTB4 levels at 60 to 1200 mg, po administered as single dose measured after 24 hrs; assay type: functional
Canis lupus familiaris = species: Canis lupus familiaris; experiment: Inhibition of FLAP in dog whole blood assessed as reduction in calcium ionophore-stimulated LTB4 production; assay type: tissue-based
Canis familiaris [26] = experiment: Ex vivo inhibition of FLAP in po dosed Beagle dog assessed as reduction in ionophore-stimulated LTB4 production; assay type: functional, Canis lupus familiaris

fIC50 [1]: 6.5 nM
Activity [2]: inactive
Activity [3]: inactive
Structure (SMILES): Cc1cc(-c2ccc(C(=O)[C@@H]3CCCC[C@H]3C(=O)Nc3cnn(C)c3S(N)(=O)=O)cc2)n[nH]1
IC50 (THP-1): > 250 µM
IC50 (HepG2): > 250 µM

fIC50 [1]: 96 nM
Structure (SMILES): Cc1cc(-c2ccc(C(=O)[C@@H]3CCCC[C@H]3C(=O)Nc3c(C(N)=O)n[nH]c3C)cc2)n[nH]1

solubility thermodynamic at 24 h [4]: 60 µM (≈ 26.1 µg/mL)
hepatocyte CLint at 1 µM [5]: 12.4 µL/min/1e6 cells
hepatocyte CLint at 1 µM [6]: 14 µL/min/1e6 cells
Structure (SMILES): Cc1cc(-c2ccc(C(=O)[C@@H]3CCCC[C@H]3C(=O)Nc3cn(C)nc3C(N)=O)cc2)n[nH]1
Activity [7]: Non-Toxic
Activity [8]: Non-Toxic
Activity [9]: Non-Toxic
Activity [10]: Non-Toxic

logD at 2 h [11]: 2.1
solubility thermodynamic at 24 h [4]: 224 µM (≈ 101 µg/mL)
IC50 [12]: 0.047 µM
Structure (SMILES): Cc1cc(-c2ccc(C(=O)[C@@H]3CCCC[C@H]3C(=O)Nc3cnn(C)c3C(=O)NO)cc2)[nH]n1

logD at 2 h [11]: 3.1
solubility thermodynamic at 24 h [4]: 225 µM (≈ 91.2 µg/mL)
IC50 [12]: 0.059 µM
fIC50 [1]: 7.4 nM
hepatocyte CLint at 1 µM [5]: 4 µL/min/1e6 cells
hepatocyte CLint at 1 µM [6]: 12.8 µL/min/1e6 cells
Papp A→B [13]: 20.5 ×10⁻⁶ cm/s
Structure (SMILES): Cc1cc(-c2ccc(C(=O)[C@@H]3CCCC[C@H]3C(=O)Nc3cn(C)nc3C)cc2)n[nH]1
Activity [7]: Non-Toxic
Activity [8]: Non-Toxic
Activity [9]: Non-Toxic
Activity [10]: Non-Toxic

fIC50 [1]: 2 nM
Activity [2]: inactive
Activity [3]: inactive
Structure (SMILES): Cc1cc(-c2ccc(C(=O)[C@@H]3CCCC[C@H]3C(=O)Nc3cnn4c3C(=O)NCC4)cc2)n[nH]1
IC50 (THP-1): > 250 µM
IC50 (HepG2): > 250 µM
inhibition (Canis familiaris [14]): Dose-dependent effect
%max (Canis familiaris [15]): >90%
%max (Canis familiaris [16]): >90%
inhibition (Canis familiaris [17]): Active
inhibition (Canis familiaris [18]): inactive
inhibition (INH) (Canis familiaris [19]): 100%
inhibition in vivo at 0.02 mg/kg (Canis familiaris [20]): 60%
Activity (Homo sapiens [21]): Dose-dependent effect
Activity (Homo sapiens [22]): Dose-dependent effect
Activity (Homo sapiens [23]): Dose-dependent effect
Activity (Homo sapiens [24]): Dose-dependent effect
Cmin (Homo sapiens [25]): >15 nM
fIC50 (Canis lupus familiaris): 1 nM
fIC50 (Canis familiaris [26]): 0.1 nM

logD at 2 h [11]: 2.1
solubility thermodynamic at 24 h [4]: 496 µM (≈ 216 µg/mL)
IC50 [12]: 0.241 µM
fIC50 [1]: 487 nM
Structure (SMILES): Cc1cc(-c2ccc(C(=O)[C@@H]3CCCC[C@H]3C(=O)Nc3cnn(CC(N)=O)c3)cc2)[nH]n1
